Data taken from ChEMBL document CHEMBL1687766, “In vitro activity of the new multivalent glycopeptide-cephalosporin antibiotic TD-1792 against vancomycin-nonsusceptible Staphylococcus isolates” (Antimicrob Agents Chemother, 2010).
≈ marks a conversion by molar mass, not a printed value.

Key:
Assay type in all cases: functional
Staphylococcus aureus [1] = test: Antimicrobial activity against vancomycin-resistant Staphylococcus aureus isolate PA after 24 hrs by microdilution method
Method in brief: (§1)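 Broth microdilution per CLSI, inoculum 5 × 10^5 CFU/ml, Mueller-Hinton broth with 12.5 μg/ml magnesium and 25 μg/ml calcium (SMHB). Daptomycin was instead tested in SMHB at physiologic calcium (final 1.1 to 1.3 mM). Incubation 24 h at 35°C; MIC read; run in duplicate. MBC from 5-μl samples of clear wells plated on BHI agar, 24 h at 35°C.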

Staphylococcus aureus [2] = test: Antimicrobial activity against vancomycin-intermediate Staphylococcus aureus isolate NJ992 assessed as bacterial count at 4 times MIC after 24 hrs by colony counting method
Method in brief: (§2)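 24-h time-kill run in triplicate in supplemented Mueller-Hinton broth (12.5 μg/ml Mg, 25 μg/ml Ca), adjusted to 1.1–1.3 mM Ca for daptomycin. […] Samples were taken at 0, 1, 4, 8 and 24 h and counted on BHI agar after 24 h at 35°C. Value is log10 CFU/ml change from baseline at 24 h.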

Staphylococcus aureus [3] = test: Antimicrobial activity against vancomycin-intermediate Staphylococcus aureus isolate NJ992 after 24 hrs by microdilution method; conditions: isolate NJ992, 24 h; method in brief: as §1
Staphylococcus aureus [4] = test: Antimicrobial activity against vancomycin-resistant Staphylococcus aureus isolate NY after 24 hrs by microdilution method; method in brief: as §1
Staphylococcus aureus [5] = test: Antimicrobial activity against vancomycin-resistant Staphylococcus aureus isolate MI assessed as bacterial count at 4 times MIC after 24 hrs by colony counting method
Method in brief: (§3)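 Time-kill in triplicate. Mid-exponential culture (OD600 ~0.3) diluted in supplemented Mueller-Hinton broth to 5 × 10^6 CFU/ml. Daptomycin was run at physiologic calcium, 1.1 to 1.3 mM. […] Samples at 0, 1, 4, 8 and 24 h were diluted in cold saline or vacuum filtered, then spiral-plated on BHI agar for 24 h at 35°C. Value is the log10 CFU/ml change from baseline at 24 h.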

Staphylococcus aureus [6] = test: Antimicrobial activity against vancomycin-intermediate Staphylococcus aureus isolate MU50 assessed as bacterial count at 16 times MIC after 24 hrs by colony counting method in presence of 50% human serum
Method in brief: (§4)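 Triplicate 24-h time-kill in 50% human serum (heated 56°C 1 h, filtered) mixed with supplemented Mueller-Hinton broth, giving final 25 μg/ml Ca broth strength for TD-1792 and 50 for daptomycin. […] Samples from 0 to 24 h were counted on BHI agar (35°C, 24 h). Value is log10 CFU/ml change from baseline.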

Staphylococcus aureus [7] = test: Antimicrobial activity against vancomycin-resistant Staphylococcus aureus isolate PA assessed as bacterial count at 4 times MIC after 24 hrs by colony counting method; method in brief: as §3
Staphylococcus aureus [8] = test: Antimicrobial activity against vancomycin-intermediate Staphylococcus aureus isolate MU50 after 24 hrs by microdilution method in presence of 50% human serum; conditions: isolate MU50, 24 h
Method in brief: (§5)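 Broth microdilution per CLSI, inoculum 5 × 10^5 CFU/ml, 24 h at 35°C, in duplicate. Medium was 50% (vol/vol) human serum plus 50% broth, final 25 SMHB for TD-1792 and 50 SMHB for daptomycin. Serum was heated 56°C for 1 h and filtered through 0.8, 0.5 and 0.22 μm. MBC by plating clear wells on BHI agar.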

Staphylococcus aureus [9] = test: Antimicrobial activity against vancomycin-intermediate Staphylococcus aureus isolate NJ992 assessed as bacterial count at 16 times MIC after 24 hrs by colony counting method; method in brief: as §2
Staphylococcus aureus [10] = test: Antimicrobial activity against vancomycin-intermediate Staphylococcus aureus isolate MU50 assessed as bacterial count at 4 times MIC after 24 hrs by colony counting method in presence of 50% human serum; method in brief: as §4
Staphylococcus aureus [11] = test: Antimicrobial activity against vancomycin-resistant Staphylococcus aureus isolate MI assessed as bacterial count at 8 times MIC after 24 hrs by colony counting method in presence of 50% human serum
Method in brief: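 Time-kill in triplicate, starting inoculum 5 × 10^6 CFU/ml from a mid-exponential culture. Medium was 50% heat-treated, filtered human serum plus 50% broth, final 25 SMHB for TD-1792 and 50 SMHB for daptomycin. Drug at multiples of MIC. Samples to 24 h were plated on BHI agar for 24 h at 35°C. Value is the log10 CFU/ml change from baseline at 24 h.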

Staphylococcus aureus [12] = test: Antimicrobial activity against vancomycin-intermediate Staphylococcus aureus isolate NJ992 after 24 hrs by microdilution method in presence of 50% human serum; conditions: isolate NJ992, 24 h; method in brief: as §5
Staphylococcus aureus [13] = test: Antimicrobial activity against vancomycin-resistant Staphylococcus aureus isolate PA after 24 hrs by microdilution method in presence of 50% human serum; method in brief: as §5
Staphylococcus aureus [14] = test: Antimicrobial activity against vancomycin-intermediate Staphylococcus aureus isolate MU50 assessed as bacterial count at 8 times MIC after 24 hrs by colony counting method; method in brief: as §2
Staphylococcus aureus [15] = test: Ratio of MIC for vancomycin-intermediate Staphylococcus aureus in presence of 50% human serum to MIC for vancomycin-intermediate Staphylococcus aureus
Staphylococcus aureus [16] = test: Antimicrobial activity against vancomycin-intermediate Staphylococcus aureus isolate NJ992 assessed as bacterial count at 8 times MIC after 24 hrs by colony counting method; method in brief: as §2
[17] = tested on: Staphylococcus haemolyticus; test: Antimicrobial activity against vancomycin-intermediate Staphylococcus haemolyticus after 24 hrs by microdilution method; conditions: for MBC / MIC50 / MIC90: Staphylococcus haemolyticus, 24 h
Method in brief: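 CLSI broth microdilution in supplemented Mueller-Hinton broth (12.5 μg/ml Mg, 25 μg/ml Ca), with Ca adjusted to 1.1–1.3 mM for daptomycin. Inoculum was 5 × 10^5 CFU/ml, incubated 24 h at 35°C, done in duplicate. For MBC, clear wells were plated on BHI agar and read after 24 h at 35°C.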

Staphylococcus aureus [18] = test: Antimicrobial activity against vancomycin-intermediate Staphylococcus aureus after 24 hrs by microdilution method; conditions: for MBC / MIC50 / MIC90: Staphylococcus aureus, 24 h; method in brief: as §1
Staphylococcus aureus [19] = test: Antimicrobial activity against vancomycin-intermediate Staphylococcus aureus isolate NJ992 assessed as bacterial count at 4 times MIC after 24 hrs by colony counting method in presence of 50% human serum; method in brief: as §4
Staphylococcus aureus [20] = test: Antimicrobial activity against vancomycin-intermediate Staphylococcus aureus isolate MU50 assessed as bacterial count at 32 times MIC after 24 hrs by colony counting method in presence of 50% human serum; method in brief: as §4
Staphylococcus aureus [21] = test: Antimicrobial activity against vancomycin-resistant Staphylococcus aureus isolate PA assessed as bacterial count at 16 times MIC after 24 hrs by colony counting method; method in brief: as §3
Staphylococcus aureus [22] = test: Antimicrobial activity against vancomycin-resistant Staphylococcus aureus isolate PA assessed as bacterial count at 32 times MIC after 24 hrs by colony counting method; method in brief: as §3
Staphylococcus aureus [23] = test: Antimicrobial activity against vancomycin-intermediate Staphylococcus aureus isolate NJ992 assessed as bacterial count at 32 times MIC after 24 hrs by colony counting method; method in brief: as §2
Staphylococcus aureus [24] = test: Antimicrobial activity against vancomycin-resistant Staphylococcus aureus isolate MI after 24 hrs by microdilution method; method in brief: as §1

| SMILES | MBC (Staphylococcus aureus [1]) | MIC (Staphylococcus aureus [1]) | log10CFU/ml (Staphylococcus aureus [2]) | MBC (Staphylococcus aureus [3]) | MIC (Staphylococcus aureus [3]) | MBC (Staphylococcus aureus [4]) | MIC (Staphylococcus aureus [4]) | log10CFU/ml (Staphylococcus aureus [5]) | log10CFU/ml (Staphylococcus aureus [6]) | log10CFU/ml (Staphylococcus aureus [7]) | MBC (Staphylococcus aureus [8]) | MIC (Staphylococcus aureus [8]) | log10CFU/ml (Staphylococcus aureus [9]) | log10CFU/ml (Staphylococcus aureus [10]) | log10CFU/ml (Staphylococcus aureus [11]) | MBC (Staphylococcus aureus [12]) | MIC (Staphylococcus aureus [12]) | MBC (Staphylococcus aureus [13]) | MIC (Staphylococcus aureus [13]) | log10CFU/ml (Staphylococcus aureus [14]) | other results |
| --- | --- | --- | --- | --- | --- | --- | --- | --- | --- | --- | --- | --- | --- | --- | --- | --- | --- | --- | --- | --- | --- |
| CCCCCCCCCC(=O)N[C@@H](Cc1c[nH]c2ccccc12)C(=O)N[C@H](CC(N)=O)C(=O)N[C@@H](CC(=O)O)C(=O)N[C@@H]1C(=O)NCC(=O)N[C@@H](CCCN)C(=O)N[C@@H](CC(=O)O)C(=O)N[C@H](C)C(=O)N[C@@H](CC(=O)O)C(=O)NCC(=O)N[C@H](CO)C(=O)N[C@@H]([C@H](C)CC(=O)O)C(=O)N[C@@H](CC(=O)c2ccccc2N)C(=O)O[C@@H]1C | 0.25 µg/mL (≈ 0.154 µM) | 0.25 µg/mL (≈ 0.154 µM) | 3.61 | 1 µg/mL (≈ 0.617 µM) | 1 µg/mL (≈ 0.617 µM) | 0.125 µg/mL (≈ 0.0771 µM) | 0.125 µg/mL (≈ 0.0771 µM) | 4.59 | 5.09 | 3.33 | 2 µg/mL | 2 µg/mL | 4.68 | 4.01 | 4.69 | 2 µg/mL | 2 µg/mL | 0.5 µg/mL | 0.25 µg/mL | 4.82 | Ratio (Staphylococcus aureus [15]): 2; log10CFU/ml (Staphylococcus aureus [16]): 3.86; MBC50 [17]: 1 µg/mL (≈ 0.617 µM); MBC90 [17]: 2 µg/mL (≈ 1.23 µM); MBC [17]: 0.25 µg/mL (≈ 0.154 µM); MIC50 [17]: 1 µg/mL (≈ 0.617 µM); MIC90 [17]: 1 µg/mL (≈ 0.617 µM); MBC50 (Staphylococcus aureus [18]): 1 µg/mL (≈ 0.617 µM); MBC90 (Staphylococcus aureus [18]): 2 µg/mL (≈ 1.23 µM); MBC (Staphylococcus aureus [18]): 0.25 µg/mL (≈ 0.154 µM); MIC50 (Staphylococcus aureus [18]): 1 µg/mL (≈ 0.617 µM); MIC90 (Staphylococcus aureus [18]): 1 µg/mL (≈ 0.617 µM); log10CFU/ml (Staphylococcus aureus [19]): 4.78; log10CFU/ml (Staphylococcus aureus [20]): 5.23; log10CFU/ml (Staphylococcus aureus [21]): 5.14; log10CFU/ml (Staphylococcus aureus [22]): 5.1; log10CFU/ml (Staphylococcus aureus [23]): 4.93; MBC (Staphylococcus aureus [24]): 0.25 µg/mL (≈ 0.154 µM); MIC (Staphylococcus aureus [24]): 0.25 µg/mL (≈ 0.154 µM) |
| CN[C@H](CC(C)C)C(=O)N[C@H]1C(=O)N[C@@H](CC(N)=O)C(=O)N[C@H]2C(=O)N[C@H]3C(=O)N[C@H](C(=O)N[C@H](C(=O)NCCCO/N=C(\C(=O)N[C@@H]4C(=O)N5C(C(=O)[O-])=C(C[n+]6ccccc6)CS[C@H]45)c4nc(N)sc4Cl)c4cc(O)cc(O)c4-c4cc3ccc4O)[C@H](O)c3ccc(c(Cl)c3)Oc3cc2cc(c3O[C@@H]2O[C@H](CO)[C@@H](O)[C@H](O)[C@H]2O[C@H]2C[C@](C)(N)[C@H](O)[C@H](C)O2)Oc2ccc(cc2Cl)[C@H]1O | 0.125 µg/mL (≈ 0.063 µM) | 0.03 µg/mL (≈ 0.0151 µM) | 3.84 | 0.06 µg/mL (≈ 0.0303 µM) | 0.06 µg/mL (≈ 0.0303 µM) | 0.06 µg/mL (≈ 0.0303 µM) | 0.03 µg/mL (≈ 0.0151 µM) | 2.95 | 4.37 | 4.06 | 0.25 µg/mL | 0.25 µg/mL | 4.94 | 3.05 | 4.06 | 0.25 µg/mL | 0.25 µg/mL | 0.125 µg/mL | 0.125 µg/mL | 4.33 | Ratio (Staphylococcus aureus [15]): 2; log10CFU/ml (Staphylococcus aureus [16]): 4.48; MBC50 [17]: 0.06 µg/mL (≈ 0.0303 µM); MBC90 [17]: 0.125 µg/mL (≈ 0.063 µM); MBC [17]: 0.015 µg/mL (≈ 0.00756 µM); MIC50 [17]: 0.06 µg/mL (≈ 0.0303 µM); MIC90 [17]: 0.125 µg/mL (≈ 0.063 µM); MBC50 (Staphylococcus aureus [18]): 0.06 µg/mL (≈ 0.0303 µM); MBC90 (Staphylococcus aureus [18]): 0.125 µg/mL (≈ 0.063 µM); MBC (Staphylococcus aureus [18]): 0.015 µg/mL (≈ 0.00756 µM); MIC50 (Staphylococcus aureus [18]): 0.06 µg/mL (≈ 0.0303 µM); MIC90 (Staphylococcus aureus [18]): 0.125 µg/mL (≈ 0.063 µM); log10CFU/ml (Staphylococcus aureus [19]): 3.61; log10CFU/ml (Staphylococcus aureus [20]): 4.81; log10CFU/ml (Staphylococcus aureus [21]): 4.17; log10CFU/ml (Staphylococcus aureus [22]): 5.05; log10CFU/ml (Staphylococcus aureus [23]): 5; MBC (Staphylococcus aureus [24]): 0.5 µg/mL (≈ 0.252 µM); MIC (Staphylococcus aureus [24]): 0.25 µg/mL (≈ 0.126 µM) |
